Mdm2-MdmX inh = inhibitors of human Mdm2/MdmX interaction | O15151+Q00987 | SaOS-2 split-luciferase Mdm2/MdmX complementation, luminescence | inhibition, % at 8 µM | 330,000 compounds, 3% hits;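 active means inhibition of at least 50% at 8 µM in the primary screen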
Target sequence (O15151 whole entry, looked up): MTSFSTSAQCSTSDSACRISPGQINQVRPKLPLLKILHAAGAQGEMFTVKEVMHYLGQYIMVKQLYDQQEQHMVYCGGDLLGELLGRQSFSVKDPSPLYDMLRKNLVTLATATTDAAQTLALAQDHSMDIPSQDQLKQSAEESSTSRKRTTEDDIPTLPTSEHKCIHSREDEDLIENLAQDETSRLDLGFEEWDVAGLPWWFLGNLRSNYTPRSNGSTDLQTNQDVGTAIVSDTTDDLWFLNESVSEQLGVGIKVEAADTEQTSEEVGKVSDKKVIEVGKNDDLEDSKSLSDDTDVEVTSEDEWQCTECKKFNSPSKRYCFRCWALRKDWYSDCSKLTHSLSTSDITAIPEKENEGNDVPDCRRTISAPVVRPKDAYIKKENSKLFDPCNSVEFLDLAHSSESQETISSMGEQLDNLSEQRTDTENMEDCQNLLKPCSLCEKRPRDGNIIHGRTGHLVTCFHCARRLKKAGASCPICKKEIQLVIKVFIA
Target sequence (Q00987 whole entry, looked up): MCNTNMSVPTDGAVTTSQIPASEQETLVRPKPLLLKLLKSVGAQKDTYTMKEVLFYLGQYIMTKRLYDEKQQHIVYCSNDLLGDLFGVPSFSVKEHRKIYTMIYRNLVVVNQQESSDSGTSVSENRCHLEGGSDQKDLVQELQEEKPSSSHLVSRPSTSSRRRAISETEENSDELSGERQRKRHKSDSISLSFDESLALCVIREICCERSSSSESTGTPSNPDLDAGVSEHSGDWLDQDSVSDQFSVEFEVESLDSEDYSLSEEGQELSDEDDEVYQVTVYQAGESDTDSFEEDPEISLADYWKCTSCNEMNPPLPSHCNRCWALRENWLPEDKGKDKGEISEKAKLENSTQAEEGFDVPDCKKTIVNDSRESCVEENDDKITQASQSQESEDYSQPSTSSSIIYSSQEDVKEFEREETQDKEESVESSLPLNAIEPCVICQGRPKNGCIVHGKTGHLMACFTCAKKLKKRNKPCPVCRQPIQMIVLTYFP
Calb FLC = C. albicans growth modulation with fluconazole | C. albicans CaCi-2 (fluconazole-resistant clinical isolate) + fluconazole, Alamar Blue growth, 48 h | growth inhibition, % (no concentration beside the values) | 300,000 compounds, 0.57% hits | AID 1979;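 active means growth inhibition above about 58% in most replicates, limit read from the data, passing the limit was not always enough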;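 further: all wells also contain fluconazole at 8 µg/ml as a sub-toxic cotreatment; 0% = median of DMSO wells and 100% = median of geldanamycin control wells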
Beta cell apopt = blocks beta cell apoptosis | INS-1E cytokine-induced death, ATP luminescence, 48 h; percent of positive-control rescue, neutral wells zero | 300,000 compounds, 0.8% hits | protection from apoptosis, % (no concentration beside the values);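 active means Every replicate reaches about 75%, or at least half do and their mean reaches it too, limit read from the data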;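 further: 0% = cytokine-treated negative control wells and 100% = positive control rescue; higher means more ATP so stronger rescue from cytokine killing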
T cruzi inh = T. cruzi replication inhibition; 300,000 compounds, 1.4% hits; inhibition, % (concentration not given with the values); T. cruzi beta-gal in NIH3T3, luminescence, 90 h;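 active means mean inhibition across valid replicates above about 55%, limit read from the data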;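 further: signal also drops with host cell toxicity which is not excluded here; 0% = plate median of DMSO wells and 100% = zero luminescence signal; higher percent means less beta-gal luminescence so fewer parasites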
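Material: NIH/3T3 host cells with β-galactosidase reporter T. cruzi; Input: 5,000 host fibroblasts per well; Medium: DMEM, 2% fetal bovine serum; Compound: 50 nL DMSO compound solution per well; Schedule: 3 h host attachment, then at least 90 h co-culture; Detection: luminescent β-galactosidase signal after 60 min lysis.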
SKKanGAS inh = blocks kanamycin growth of S. pyogenes SKKanGAS strain. BacTiter-Glo, 6 h. inhibition, % at 7.5 µM. 300,000 compounds, 1.3% hits;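 active means mean replicate score, as percent of positive control median, at least 50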;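 further: strain carries kanamycin resistance gene driven by streptokinase promoter and grows in 40 µg/ml kanamycin; loss of luminescence reflects streptokinase promoter inhibition or plain growth inhibition; 0% = median of DMSO wells and 100% = positive control at its reference dose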
CSC inhib = blocks cancer stem cells; cancer stem cell-like cells viability, luminescence; 300,000 compounds, 1.1% hits; inhibition, % at 7.5 µM; in the data active means inhibition above about 75%; tested in HMLE shEcad cells
Mdm2 MdmX conf = human Mdm2/MdmX binding inhibition, confirmed | luminescent assay | inhibition, % at 8 µM | 10,000 compounds, 55% hits | shares compounds with Mdm2-MdmX inh; in the data active means inhibition above about 40%
Full FLuc ctr = counter-screen for Mdm2/MdmX inhibitors: full-length luciferase; shares compounds with Mdm2-MdmX inh; SaOS-2 full-length luciferase counterscreen, luminescence; inhibition, % at 8 µM; 6,200 compounds, 77% hits; AID 504607;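 active means mean inhibition at 8 µM reaching about 37%, which flags the compound as non-specific, limit read from the data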;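 further: p53-null SaOS-2 cells with luciferase driven by a doxycycline-inducible promoter; compound on cells about two nights before reading with doxycycline added after day one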
Numbers without * were called inactive; ? = inconclusive; . = no result shown. Hits are enriched below; roughly 5.7% of the tested compounds scored in any of these assays.

SMILES	Mdm2-MdmX inh	Calb FLC	Beta cell apopt	T cruzi inh	SKKanGAS inh	CSC inhib	Mdm2 MdmX conf	Full FLuc ctr
Cc1cc(C)c(S(=O)(=O)Nc2ncn[nH]2)cc1C	-27	-9	-6	?	-19	2	.	.
Cn1cc(/C=N\NC(=O)C2COc3ccccc3O2)c2ccccc21 (stereo not drawn)	41	-10	-7	-15	-9	?	.	.
Cc1ccc(-c2ccc(/C=C3\C(=O)ON=C3c3ccccc3)o2)c([N+](=O)[O-])c1	82*	-8	92*	-12	5	5	1	.
Cc1ccc(Nc2nc(-c3ccc(S(=O)(=O)N4CCOCC4)cc3)cs2)cc1Cl	63*	-9	15	50	2	23	13	.
CCCCC1C(=O)N(c2ccccc2)N(c2ccccc2)C1=O	15	.	-7	-7	11	-1	.	.
Cc1onc(-c2ccccc2Cl)c1C(=O)N1CCN(c2ccccc2)CC1	6	7	-6	-4	0	4	.	.
COc1ccc2c3n(nc2c1)CCN=C3c1cc(Cl)c(N)c(Cl)c1	65*	.	16	.	.	40	62*	65*
O=[N+]([O-])c1cc([N+](=O)[O-])c(Oc2cccnc2Br)cc1NN1CCCCC1	56*	2	-1	-4	7	33	13	.
CN(C)CCNC(=O)C(=O)Nc1ccc2c(c1)N(S(=O)(=O)c1cccs1)CCC2	51*	4	1	16	2	22	72*	62*
Cc1ccc(C(=O)Nc2cccc(NC(=O)c3ccc(C)c([N+](=O)[O-])c3)n2)cc1[N+](=O)[O-]	33	-1	22	14	21	1	.	.
COc1ccc(Cl)cc1NC(=O)Nc1cccc([N+](=O)[O-])c1C	53*	-6	15	47	11	-3	29	.
Cc1c(C(=O)N2CCN(c3ccc(F)cc3)CC2)sc2ncnc(N3CCN(c4ccccn4)CC3)c12	53*	11	11	23	26	14	29	61*
Cc1ccc(/C=N/NC(=O)CNC(=O)Cc2ccccc2)o1	15	-7	-12	-11	7	-12	.	.
Cc1ccc(C(=O)NCCc2c[nH]c3ccccc23)s1	-154	7	-9	2	7	5	.	.
Cc1nc2ncccn2c1-c1csc(Nc2ccccc2)n1	62*	16	9	0	-5	-9	24	.
CCN(CC)C(=O)CN1C(=O)c2cccc3cccc1c23	16	11	.	17	2	-13	.	.
COc1ccc(C(=O)/C=C/c2ccc(OC(=O)c3cc(OC)c(OC)c(OC)c3)cc2)cc1	57*	0	-5	-5	5	17	5	.
Cc1cccnc1NC(=O)c1cccc(NC(=O)CC2SC(N3CCCCC3)=NC2=O)c1 (stereo not drawn)	-15	.	-3	.	.	.	.	.
COc1ccc(NC(=O)/C(Cl)=C(/Cl)S(=O)Cc2ccc(Cl)cc2)cn1 (stereo not drawn)	97*	.	.	.	.	.	100*	2
COc1ccc(-c2cc3c(=O)n(CC(=O)Nc4ccc(C(C)=O)cc4)ncn3n2)cc1	58*	-3	4	30	3	-5	34	105*
COc1ccccc1CNC(=O)CCCC(=O)n1nc(C)c2ccccc21	20	1	0	3	-4	-15	.	.
CC1CCC(C(C)C)C(OCC(O)CNC(C)C)C1 (stereo not drawn)	13	7	15	3	0	-27	.	.
COc1cccc(N2CCN(S(=O)(=O)c3ccc(-c4cnc(C5CC5)o4)cc3)CC2)c1	79*	2	12	18	1	-4	10	.
O=C(Cn1nnc(-c2ccccc2)n1)N/N=C/c1cc([N+](=O)[O-])ccc1O	53*	-3	-3	-18	101*	-10	12	.

Screens (PubChem BioAssay)
